Reference: ChEMBL document CHEMBL1777771, “Efficient synthesis and chiral separation of 11C-labeled ibuprofen assisted by DMSO for imaging of in vivo behavior of the individual isomers by positron emission tomography” (Bioorg Med Chem, 2011)

Experiments:
Format in all cases: ADME, organism-based
Conditions in all cases: in vivo, 0.5 h; call rule not given here
[1] = system: Liver; assay: Biodistribution in mouse liver at 9 to 12 MBq, iv after 30 mins by PET analysis
Summary of the method: (§1)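 Normal male BALB/c mice, 6–7 wk, under isoflurane with a heating pad. Each enantiomer given as a 0.2 mL iv bolus (<0.18 nmol) diluted in saline. PET acquired for 30 min in 13 frames and reconstructed by FBP without attenuation correction. Regional radioactivity taken from VOI analysis of time-activity curves.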

[2] = system: Heart; assay: Biodistribution in LPS treated BALB/c mouse anti-collagen antibody-induced arthritis model heart at 9 to 12 MBq, iv after 30 mins by PET analysis
Summary of the method: (§2)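 Male BALB/c mice, 6–7 wk. Arthritis induced with an iv anti-type II collagen mAb cocktail (1.5 mg), then ip LPS (30 μg) on day 3; mice used 4 days after LPS with a score of 3 in each limb. Enantiomer given as an iv bolus (<0.18 nmol, in saline). Dynamic PET for 30 min under isoflurane. VOIs drawn on ankles and heart; SUV time-activity curves. Each mouse received both isomers 5 h apart.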

[3] = system: Plasma; assay: Drug level in mouse plasma assessed as [11C]-ibuprofen level at 70 to 125 MBq, iv after 30 mins by HPLC analysis
Summary of the method: (§3)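 Normal mice, 20–25 g, n = 3 per isomer; iv dose <0.43 nmol. Decapitated at 30 min. Heparinized blood centrifuged to plasma; plasma radioactivity counted in a dose calibrator as % dose/mL. Plasma deproteinized with 2 volumes of ethanol and filtered, then run on chiral reversed-phase OJ-RH HPLC with radiodetection. Peaks identified by co-injected unlabeled ibuprofen; fractions decay- and baseline-corrected; mean ± SD.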

[4] = system: Mus musculus; assay: Biodistribution in LPS treated BALB/c mouse anti-collagen antibody-induced arthritis model ankle of hindlimb at 9 to 12 MBq, iv after 30 mins by PET analysis relative to normal mouse; summary of the method: as §2
[5] = system: Plasma; assay: Drug level in mouse plasma assessed as fraction of metabolites level at 70 to 125 MBq, iv after 30 mins by HPLC analysis; summary of the method: as §3
[6] = system: Plasma; assay: Drug level in mouse plasma at 70 to 125 MBq, iv after 30 mins by HPLC analysis; summary of the method: as §3
[7] = system: Urinary bladder; assay: Biodistribution in mouse bladder at 9 to 12 MBq, iv after 30 mins by PET analysis; summary of the method: as §1
[8] = system: Kidney; assay: Biodistribution in mouse kidney at 9 to 12 MBq, iv after 30 mins by PET analysis; summary of the method: as §1
[9] = system: Mus musculus; assay: Biodistribution in LPS treated BALB/c mouse anti-collagen antibody-induced arthritis model arthritic joints at 9 to 12 MBq, iv after 30 mins by PET analysis; summary of the method: as §2
[10] = system: Plasma; assay: Drug level in mouse plasma assessed as (S)-[11C]-ibuprofen level at 70 to 125 MBq, iv after 30 mins by HPLC analysis; summary of the method: as §3
[11] = system: Plasma; assay: Drug level in mouse plasma assessed as (R)-[11C]-ibuprofen level at 70 to 125 MBq, iv after 30 mins by HPLC analysis; summary of the method: as §3
[12] = system: Plasma; assay: Drug level in mouse plasma assessed as radioactivity of [11C]-ibuprofen at 70 to 125 MBq, iv after 30 mins by HPLC analysis; summary of the method: as §3
[13] = system: Mus musculus; assay: Biodistribution in mouse cerebrum at 9 to 12 MBq, iv after 30 mins by PET analysis; summary of the method: as §1

| Drug uptake [1] | Drug uptake [2] | Drug uptake [3] [%] | fold change (FC) [4] | Drug uptake [5] [%] | Drug uptake [6] [%ID/ml] | Drug uptake [7] | Drug uptake [8] | Drug uptake [9] | Drug uptake [10] [%] | Drug uptake [11] [%] | Drug uptake [12] [%ID/ml] | Drug uptake [13] | Structure (SMILES) |
| --- | --- | --- | --- | --- | --- | --- | --- | --- | --- | --- | --- | --- | --- |
| Active | Not Active | 75 | > 2 | 25 | 8.3 | Active | Active | Active | 52 | 23 | 5.9 | Active | CC(C)Cc1ccc([C@@H]([11CH3])C(=O)O)cc1 |
| Active | Not Active | 66 | > 2 | 34 | 8.9 | Active | Active | Active | 65 | 0.78 | 6.2 | Active | CC(C)Cc1ccc([C@H]([11CH3])C(=O)O)cc1 |
